Results as given in PMC3701436 (Journal of medicinal chemistry, 2012).

Legend:
[1] = molecular target: MeV RdRp (Measles virus, UniProt P12576); experiment: Plasmid-based mini-replicon luciferase assay of RdRp activity in BSR-T7/5 cells; format: cell-based; conditions: 36 hours post-transfection; averages of three experiments
Outline: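 BSR-T7/5 cells were transfected with plasmids encoding MeV L, N and P plus a firefly luciferase minigenome reporter, then incubated with a range of test compound concentrations or vehicle. Luciferase activity in cell lysates was read 36 h post-transfection and expressed relative to vehicle-treated samples. Dose-response inhibition curves were generated from the mean of three experiments ± SD.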

[2] = system: Caco-2; experiment: Caco-2 bi-directional permeability assay; format: in vitro ADME
[3] = system: bacterial reverse mutation; experiment: Non-GLP in vitro bacterial reverse mutation; format: cell-based
[4] = molecular target: hERG channels (Homo sapiens, UniProt Q12809); experiment: hERG channel block; format: biochemical; conditions: at a concentration of 10 μM or below
Chain of hERG channels (Q12809 whole entry): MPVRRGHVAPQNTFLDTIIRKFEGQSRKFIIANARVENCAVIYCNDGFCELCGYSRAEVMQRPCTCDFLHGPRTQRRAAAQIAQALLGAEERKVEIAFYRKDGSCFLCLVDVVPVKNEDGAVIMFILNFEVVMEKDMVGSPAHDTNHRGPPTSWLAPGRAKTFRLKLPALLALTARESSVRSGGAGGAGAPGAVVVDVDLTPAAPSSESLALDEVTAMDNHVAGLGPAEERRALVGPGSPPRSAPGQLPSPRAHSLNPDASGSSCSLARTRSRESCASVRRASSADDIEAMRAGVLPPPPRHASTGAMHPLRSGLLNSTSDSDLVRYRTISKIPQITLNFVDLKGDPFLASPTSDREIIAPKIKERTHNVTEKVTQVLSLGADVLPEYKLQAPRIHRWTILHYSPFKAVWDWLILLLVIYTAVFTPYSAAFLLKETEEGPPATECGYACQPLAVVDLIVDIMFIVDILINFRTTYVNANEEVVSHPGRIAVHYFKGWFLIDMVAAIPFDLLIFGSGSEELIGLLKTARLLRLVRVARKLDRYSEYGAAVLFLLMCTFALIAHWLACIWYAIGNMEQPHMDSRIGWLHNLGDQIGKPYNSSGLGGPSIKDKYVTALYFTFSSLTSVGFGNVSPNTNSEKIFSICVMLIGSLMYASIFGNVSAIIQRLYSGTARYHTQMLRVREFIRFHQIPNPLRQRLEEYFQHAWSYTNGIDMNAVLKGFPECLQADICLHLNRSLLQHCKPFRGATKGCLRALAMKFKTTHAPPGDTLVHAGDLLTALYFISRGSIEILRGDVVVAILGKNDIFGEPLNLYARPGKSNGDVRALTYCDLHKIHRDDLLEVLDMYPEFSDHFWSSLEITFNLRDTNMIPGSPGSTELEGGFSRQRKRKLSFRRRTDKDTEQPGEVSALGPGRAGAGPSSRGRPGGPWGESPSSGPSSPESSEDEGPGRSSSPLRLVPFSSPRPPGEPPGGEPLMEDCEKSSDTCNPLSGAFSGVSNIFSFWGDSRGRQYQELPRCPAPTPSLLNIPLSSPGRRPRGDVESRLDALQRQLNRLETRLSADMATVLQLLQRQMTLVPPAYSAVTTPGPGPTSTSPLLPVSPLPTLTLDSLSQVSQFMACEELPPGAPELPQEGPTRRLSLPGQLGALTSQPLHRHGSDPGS

Chain of MeV RdRp (P12576 whole entry): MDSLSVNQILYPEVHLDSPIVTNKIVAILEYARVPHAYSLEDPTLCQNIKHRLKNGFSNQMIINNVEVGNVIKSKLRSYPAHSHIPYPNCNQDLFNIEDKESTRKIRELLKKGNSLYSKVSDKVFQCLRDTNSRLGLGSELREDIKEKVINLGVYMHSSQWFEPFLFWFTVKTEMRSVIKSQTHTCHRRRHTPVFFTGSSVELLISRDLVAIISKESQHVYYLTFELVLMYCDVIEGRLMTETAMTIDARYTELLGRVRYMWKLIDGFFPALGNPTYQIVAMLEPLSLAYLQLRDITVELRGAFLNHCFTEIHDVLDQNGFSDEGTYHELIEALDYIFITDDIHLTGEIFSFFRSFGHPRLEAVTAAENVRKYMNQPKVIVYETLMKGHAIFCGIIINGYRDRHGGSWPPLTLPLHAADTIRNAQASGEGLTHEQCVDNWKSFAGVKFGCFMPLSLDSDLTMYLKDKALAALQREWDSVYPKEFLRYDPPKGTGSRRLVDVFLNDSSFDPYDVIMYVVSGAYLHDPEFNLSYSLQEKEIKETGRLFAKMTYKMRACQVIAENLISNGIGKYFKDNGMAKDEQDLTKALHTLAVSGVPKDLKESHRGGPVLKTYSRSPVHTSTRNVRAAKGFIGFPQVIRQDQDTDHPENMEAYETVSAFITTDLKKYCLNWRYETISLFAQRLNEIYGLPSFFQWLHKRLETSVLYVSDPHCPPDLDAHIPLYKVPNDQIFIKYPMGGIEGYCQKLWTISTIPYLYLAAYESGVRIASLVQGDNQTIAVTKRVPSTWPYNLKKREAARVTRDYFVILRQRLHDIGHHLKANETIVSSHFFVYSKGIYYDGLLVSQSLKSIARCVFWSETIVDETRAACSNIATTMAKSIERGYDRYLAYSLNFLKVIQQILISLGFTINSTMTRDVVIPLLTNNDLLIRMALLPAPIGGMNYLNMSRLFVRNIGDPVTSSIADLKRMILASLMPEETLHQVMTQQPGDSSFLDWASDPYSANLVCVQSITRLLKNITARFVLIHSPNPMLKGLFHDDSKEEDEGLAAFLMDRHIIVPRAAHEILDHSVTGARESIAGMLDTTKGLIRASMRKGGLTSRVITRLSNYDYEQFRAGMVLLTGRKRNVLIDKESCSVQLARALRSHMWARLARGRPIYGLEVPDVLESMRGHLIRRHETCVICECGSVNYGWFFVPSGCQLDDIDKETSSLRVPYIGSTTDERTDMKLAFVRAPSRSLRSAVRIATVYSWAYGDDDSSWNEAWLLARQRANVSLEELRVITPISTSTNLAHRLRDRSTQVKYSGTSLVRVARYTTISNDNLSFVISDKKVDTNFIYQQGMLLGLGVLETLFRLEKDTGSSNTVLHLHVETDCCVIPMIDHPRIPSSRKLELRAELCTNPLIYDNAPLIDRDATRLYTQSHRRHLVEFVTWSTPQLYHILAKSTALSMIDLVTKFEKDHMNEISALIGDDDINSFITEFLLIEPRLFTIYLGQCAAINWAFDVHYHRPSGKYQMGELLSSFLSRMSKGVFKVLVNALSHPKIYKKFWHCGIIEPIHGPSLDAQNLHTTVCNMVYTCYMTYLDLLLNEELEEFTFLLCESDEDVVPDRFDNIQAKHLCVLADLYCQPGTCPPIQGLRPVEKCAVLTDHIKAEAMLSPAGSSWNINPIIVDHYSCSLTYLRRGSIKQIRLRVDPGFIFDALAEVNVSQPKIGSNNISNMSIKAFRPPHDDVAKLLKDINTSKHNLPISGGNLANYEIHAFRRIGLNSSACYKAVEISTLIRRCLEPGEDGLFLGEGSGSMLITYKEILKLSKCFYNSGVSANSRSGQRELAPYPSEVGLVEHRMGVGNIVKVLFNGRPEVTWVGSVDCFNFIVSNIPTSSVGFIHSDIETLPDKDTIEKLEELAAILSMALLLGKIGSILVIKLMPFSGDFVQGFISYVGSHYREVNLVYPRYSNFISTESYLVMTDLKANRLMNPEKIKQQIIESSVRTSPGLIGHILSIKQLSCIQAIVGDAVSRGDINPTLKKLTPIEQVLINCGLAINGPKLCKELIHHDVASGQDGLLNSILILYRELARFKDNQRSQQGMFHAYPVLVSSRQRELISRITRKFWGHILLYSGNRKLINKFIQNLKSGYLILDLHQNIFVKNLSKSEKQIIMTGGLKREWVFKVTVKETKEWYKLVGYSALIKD
Chain of MeV RdRp (P03422 whole entry, further chain): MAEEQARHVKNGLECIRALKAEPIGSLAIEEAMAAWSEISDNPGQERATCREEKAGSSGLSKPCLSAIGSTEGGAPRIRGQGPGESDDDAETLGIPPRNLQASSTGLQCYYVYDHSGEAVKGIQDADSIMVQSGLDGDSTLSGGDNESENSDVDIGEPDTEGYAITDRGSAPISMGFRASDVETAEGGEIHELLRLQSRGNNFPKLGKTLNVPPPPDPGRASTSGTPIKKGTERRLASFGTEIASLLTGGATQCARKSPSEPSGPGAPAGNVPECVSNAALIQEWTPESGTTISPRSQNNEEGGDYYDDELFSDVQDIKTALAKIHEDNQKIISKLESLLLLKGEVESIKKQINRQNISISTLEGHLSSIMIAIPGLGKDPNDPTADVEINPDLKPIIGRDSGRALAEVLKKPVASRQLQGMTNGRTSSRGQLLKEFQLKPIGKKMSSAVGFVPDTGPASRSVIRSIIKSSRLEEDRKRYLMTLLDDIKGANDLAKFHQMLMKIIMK

| Compound | inhibition of viral RdRp activity (relative luciferase activity) [1] | permeability [2] | mutagenicity (Ames) [3] | hERG channel block [4] |
| --- | --- | --- | --- | --- |
| Cn1nc(C(F)(F)F)cc1C(=O)Nc1ccc(S(=O)(=O)N2CCCC[C@H]2CCN2CCOCC2)cc1 [Compound 2o, (S)-1-methyl-N-(4-((2-(2-morpholinoethyl)piperidin-1-yl)sulfonyl)phenyl)-3-(trifluoromethyl)-1H-pyrazole-5-carboxamid] | dose-dependent inhibition | high permeability | – | – |
| Cn1nc(C(F)(F)F)cc1C(=O)Nc1ccc(S(=O)(=O)N2CCCCC2)cc1 [Compound 2] | dose-dependent inhibition | high permeability | non-mutagenic | did not block |
